This is an account of results in ChEMBL document CHEMBL4680154, “The optimization of xanthine derivatives leading to HBK001 hydrochloride as a potent dual ligand targeting DPP-IV and GPR119” (Eur J Med Chem, 2020).

Data set [1] addresses DPP8/9 (Homo sapiens, UniProt Q6V1X1+Q86TI2). Briefly: Inhibition of recombinant human DPP8/9 expressed in Rosetta cells at 10 uM using Gly-Pro-p-nitroanilide as substrate incubated for 1 hr relative to control. As to conditions: probe Gly-Pro-p-nitroanilide.
Data set [2] deals with T1, Glucose-dependent insulinotropic receptor (Homo sapiens) (UniProt Q8TDV5).
T1 sequence (whole entry): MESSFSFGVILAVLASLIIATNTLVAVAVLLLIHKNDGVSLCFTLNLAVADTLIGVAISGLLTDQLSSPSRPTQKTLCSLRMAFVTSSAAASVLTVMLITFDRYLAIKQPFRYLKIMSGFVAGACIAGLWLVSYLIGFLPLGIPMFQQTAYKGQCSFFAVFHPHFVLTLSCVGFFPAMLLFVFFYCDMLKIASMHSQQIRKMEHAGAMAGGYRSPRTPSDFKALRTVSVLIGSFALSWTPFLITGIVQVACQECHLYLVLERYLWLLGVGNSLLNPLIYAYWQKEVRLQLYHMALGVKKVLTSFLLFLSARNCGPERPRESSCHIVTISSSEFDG
Kind of data set: Agonist activity at CREB-LBD and Gal4-DBD fused recombinant human GPR119 expressed in HEK293 cells at 1 uM by firefly luciferase assay relative to AR231453. Type of data set: functional, cell-based. The method, boiled down: (§1)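 HEK293 cells transiently transfected with human GPR119, a Gal4-DBD/CREB-LBD fusion and a Gal4 UAS-driven luciferase reporter, then treated with compound (DMSO vehicle). Firefly luciferase luminescence read. Activation fold = compound/vehicle, expressed as percent of the AR231453 activation fold. EC50 obtained by curve fitting.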

Data set [3] can be described thus: Metabolic stability in ICR/CD-1 mouse hepatocytes assessed as parent compound remaining incubated for 30 mins by LC-MS/MS analysis. Type of data set: ADME, cell-based, Hepatocyte. Conditions: read-out: Stabilty. In short, it runs like this:
(§2)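 Hepatocytes from male ICR/CD-1 mice, male Sprague-Dawley rats, or mixed human donors. Parent compound measured after 30 min incubation and normalised to the time-zero concentration.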

Data set [4] can be described thus: Metabolic stability in Sprague-Dawley rat hepatocytes assessed as parent compound remaining incubated for 30 mins by LC-MS/MS analysis. As to conditions: read-out: Stabilty. Type of data set: ADME, cell-based, Hepatocyte. In short, it runs like this: as §2
Data set [5] is described as follows: Metabolic stability in human hepatocytes assessed as parent compound remaining incubated for 30 mins by LC-MS/MS analysis. As to conditions: read-out: Stabilty. Type of data set: ADME, cell-based, Hepatocyte. The method, boiled down:
as §2

Data set [6] deals with Vero. Kind of data set: Cytotoxicity against African green monkey Vero cells incubated for 48 hrs by MTT assay. Conditions: Chlorocebus sabaeus.
Data set [7] has as its target T2, Glucose-dependent insulinotropic receptor (Homo sapiens, UniProt Q8TDV5).
T2 sequence (Q8TDV5 whole entry): T1 sequence (whole entry)
Kind of data set: Agonist activity at CREB-LBD and Gal4-DBD fused recombinant human GPR119 expressed in HEK293 cells by firefly luciferase assay. Type of data set: functional, cell-based. The method, boiled down:
as §1

The subject of data set [8] is Mus musculus. Kind of data set: Antidiabetic activity in ICR mouse assessed as reduction in blood glucose level at 30 mg/kg, po administered as single dose followed by oral glucose challenge measured after 30 mins by glucose oxidase method. Type of data set: functional, organism-based. The method, boiled down:
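Overnight-fasted ICR mice given compound by oral gavage (vehicle distilled water) before a 2 g/kg oral glucose load. Tail-tip blood taken at 0, 30, 60 and 120 min; glucose measured by the glucose oxidase method. n = 10 per group, mean ± SEM.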

Values after ≈ are worked out from the molar mass of the structure shown. Active and inactive are the calls of the source. The rule behind the calls is not given here.

In the case of `CC#CCn1c(N2CCC[C@@H](N)C2)nc2c1c(=O)n(CCCN1CCC(n3cc(-c4ccccc4)nn3)CC1)c(=O)n2C`, the inhibition at 1 h, 10 µM in data set [1] worked out at 0%. Moreover, the Activity in data set [2] (filed as agonist) was 47%. The remaining at 0.5 h in data set [3] came out at 21%; in data set [4], 19.7%; in data set [5], 68.1%. The IC50 in data set [6] came to 25.9 µg/mL (≈ 44.3 µM).

For `CC#CCn1c(N2CCC[C@@H](N)C2)nc2c1c(=O)n(CCCN1CCC(c3nc(-c4ccccc4)cs3)CC1)c(=O)n2C`, the inhibition at 1 h, 10 µM in data set [1] stood at 2.2%. In addition, the Activity in data set [2] (filed as agonist) amounted to 83%. Also, the EC50 in data set [7] came to 3.13 µM.

In the case of `CC#CCn1c(N2CCC[C@@H](N)C2)nc2c1c(=O)n(CCCN1CCN(c3ncc(CC)cn3)CC1)c(=O)n2C`, the Activity in data set [2] (filed as agonist) came to 85%. Besides, in data set [7], the EC50 is 3.99 µM.

In the case of `CC#CCn1c(N2CCC[C@@H](N)C2)nc2c1c(=O)n(CCCN1CCC(c3nc(-c4ccccc4)c[nH]3)CC1)c(=O)n2C`, in data set [1], the inhibition at 1 h, 10 µM was determined as 5.1%. Also, in data set [2] (filed as agonist), the Activity came to 65%. In addition, in data set [7], the EC50 was determined as 0.6 µM. Further, the remaining at 0.5 h in data set [3] is 69.4%; in data set [4] it was 21.7%; in data set [5] it was 84%. Half-maximal inhibition in data set [6] (IC50) was put at 35.2 µg/mL (≈ 60.3 µM).

`CC(C)c1noc(C2CCN(c3ncnc(Nc4ccc(S(C)(=O)=O)cc4F)c3[N+](=O)[O-])CC2)n1`: the Activity in data set [2] (filed as agonist) stood at 100%. In addition, in data set [7], the EC50 turned out to be 0.64 µM.

In the case of `CC#CCn1c(N2CCC[C@@H](N)C2)nc2c1c(=O)n(CCCN1CCC(c3ncc(-c4ccccc4)o3)CC1)c(=O)n2C`, the inhibition at 1 h, 10 µM in data set [1] came to 3.3%. Besides, in data set [2] (filed as agonist), the Activity is 80%. For the same molecule, the EC50 in data set [7] was determined as 0.83 µM.

`CC#CCn1c(N2CCC[C@@H](N)C2)nc2c1c(=O)n(CCCN1CCN(c3nc(-c4ccccc4)ns3)CC1)c(=O)n2C`: the inhibition at 1 h, 10 µM in data set [1] was 1.6%. Further, the Activity in data set [2] (filed as agonist) was 81%. Moreover, the EC50 in data set [7] is 1.93 µM.

As for `CC#CCn1c(N2CCC[C@@H](N)C2)nc2c1c(=O)n(CCCN1CCN(c3ncc(CCC)cn3)CC1)c(=O)n2C`, the Activity in data set [2] (filed as agonist) is 84%. Moreover, in data set [7], the EC50 is 1.85 µM.

As to `CC#CCn1c(N2CCC[C@@H](N)C2)nc2c1c(=O)n(CCCN1CCC(c3cc(-c4ccccc4)on3)CC1)c(=O)n2C`, the inhibition at 1 h, 10 µM in data set [1] came out at 3.3%. Further, in data set [2] (filed as agonist), the Activity amounted to 49%.

As for `CC#CCn1c(N2CCC[C@@H](N)C2)nc2c1c(=O)n(CCCN1CCN(c3nc(-c4ccccc4)no3)CC1)c(=O)n2C`, the outcome in data set [8] was Active. Moreover, the Activity in data set [2] (filed as agonist) amounted to 58%.

Turning to `CC#CCn1c(N2CCC[C@@H](N)C2)nc2c1c(=O)n(CCCN1CCN(c3nnc(-c4ccccc4)[nH]3)CC1)c(=O)n2C`, the inhibition at 1 h, 10 µM in data set [1] was 7.3%. The Activity in data set [2] was determined as 38%.

As to `CC#CCn1c(N2CCC[C@@H](N)C2)nc2c1c(=O)n(CCCN1CCC(c3nc(-c4ccccc4)no3)CC1)c(=O)n2C`, in data set [2] (filed as agonist), the Activity is 55%.

The inhibition is the change of the read-out against control, counted positive when it falls. By IC50 is commonly meant the concentration that gives 50% inhibition. As a reminder, the EC50 is the concentration that produces a half-maximal response.
